# From ChEMBL document CHEMBL3588859, “Structure activity relationship study of Mezzettiasides natural products and their four new disaccharide analogues for anticancer/antibacterial activity” (Medchemcomm, 2014)
# pEC50, pIC50: −log10 of the molar value.
# How the values were obtained:
# [1] = test system: Bacillus subtilis; assay: Antibacterial activity against Bacillus subtilis JH642 expressing trpC2 pheA assessed as reduction in bacterial growth incubated for 18 to 24 hrs by broth dilution method; format: functional
# [2] = test system: NCI-H460; assay: Anticancer activity against human NCI-H460 cells assessed as reduction in cell viability incubated for 48 hrs by MTT assay; format: functional, cell-based; conditions: NCI-H460, 48 h
# [3] = test system: Staphylococcus aureus; assay: Antibacterial activity against methicillin-resistant Staphylococcus aureus MW2 assessed as reduction in bacterial growth incubated for 18 to 24 hrs by broth dilution method; format: functional
# In short: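 Broth […] per NCCLS M7-A6. S. aureus grown overnight in Mueller Hinton Broth, diluted 10-fold, shaken at 37 °C for 45 min–2 h to approx. 10^8 CFU/mL, then diluted ~1000-fold to 10^5 CFU/mL. Compounds from 25 mM DMSO stocks, 1:2 serial dilution over seven concentrations.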
# [4] = test system: Staphylococcus aureus; assay: Antibacterial activity against methicillin-sensitive Staphylococcus aureus HG003 assessed as reduction in bacterial growth incubated for 18 to 24 hrs by broth dilution method; format: functional
# In short: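 Cultured overnight in Mueller Hinton Broth, diluted 10-fold, and shaken at 37 °C for 45 min to 2 h (about 10^8 CFU/mL). Diluted about 1000-fold to 10^5 CFU/mL. Compounds came from 25 mM DMSO stocks, were prepared at 4X, and were serially diluted 1:2 to seven concentrations. OD600 was recorded.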
# [5] = test system: Escherichia coli; assay: Antibacterial activity against Escherichia coli BAS901 expressing delta-imp assessed as reduction in bacterial growth incubated for 18 to 24 hrs by broth dilution method; format: functional
# In short: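 The imp strain was grown in LB with kanamycin at 50 μg/mL overnight, diluted 10-fold, and shaken at 37 °C for 45 min to 2 h (about 10^8 CFU/mL). Diluted about 1000-fold to 10^5 CFU/mL. Drug stocks were 25 mM in DMSO, made up at 4X, and serially diluted 1:2 over seven concentrations. OD600 was read.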
# [6] = test system: Enterococcus faecalis; assay: Antibacterial activity against Enterococcus faecalis assessed as reduction in bacterial growth incubated for 18 to 24 hrs by broth dilution method; format: functional
# In short: (§1)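 Grown in Brain Heart Infusion broth overnight, diluted 10-fold, and shaken at 37 °C for 45 min to 2 h (about 10^8 CFU/mL). Diluted about 1000-fold to 10^5 CFU/mL. Compounds came from 25 mM DMSO stocks, were made up at 4X working strength, and were serially diluted 1:2 over seven concentrations in microtiter wells. OD600 was read.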
# [7] = test system: Enterococcus faecium; assay: Antibacterial activity against Enterococcus faecium assessed as reduction in bacterial growth incubated for 18 to 24 hrs by broth dilution method; format: functional; in short: as §1
# [8] = test system: Lu1; assay: Anticancer activity against human Lu1 cells assessed as reduction in cell viability incubated for 48 hrs by MTT assay; format: functional; conditions: Lu1, 48 h, read-out: ED50 (the source's name)
# [9] = Anticancer activity against human […] cells assessed as reduction in cell viability incubated for 48 hrs by MTT assay; format: functional; conditions: read-out: ED50 (the source's name)
# [10] = test system: KB; assay: Anticancer activity against human KB cells assessed as reduction in cell viability incubated for 48 hrs by MTT assay; format: functional; conditions: read-out: ED50 (the source's name)
Structure (SMILES),MIC [1] [µM],pIC50 [2],MIC [3] [µM],MIC [4] [µM],MIC [5] [µM],MIC [6] [µM],MIC [7] [µM],pEC50 [8],pEC50 [9],pEC50 [10]
CCCCCCCCCCCCO[C@@H]1O[C@@H](C)[C@H](O[C@@H]2O[C@@H](C)[C@H](OC(C)=O)[C@@H](O[C@@H]3O[C@@H](C)[C@H](O)[C@@H](OC(C)=O)[C@H]3OC(C)=O)[C@H]2O)[C@@H](O)[C@H]1O,8,–,–,–,–,–,–,–,–,–
CCCCCCCCCCCCO[C@@H]1O[C@@H](C)[C@H](O[C@@H]2O[C@@H](C)[C@H](OC(C)=O)[C@@H](O[C@@H]3O[C@@H](C)[C@H](OC(C)=O)[C@@H](O[C@@H]4O[C@@H](C)[C@H](O)[C@@H](O)[C@H]4OC(C)=O)[C@H]3OC(C)=O)[C@H]2O)[C@@H](O)[C@H]1O,8,–,–,–,–,–,–,–,–,–
CCCCCCCCCCCCO[C@@H]1O[C@@H](C)[C@H](O[C@@H]2O[C@@H](C)[C@H](OC(C)=O)[C@@H](O[C@@H]3O[C@@H](C)[C@H](OC(C)=O)[C@@H](O[C@@H]4O[C@@H](C)[C@H](OC(C)=O)[C@@H](O)[C@H]4OC(C)=O)[C@H]3OC(C)=O)[C@H]2O)[C@@H](O)[C@H]1O,4,5.10,–,–,–,–,–,–,–,–
CCCCCCCCCCCCO[C@@H]1O[C@@H](C)[C@H](O[C@@H]2O[C@@H](C)[C@H](OC(C)=O)[C@@H](O[C@@H]3O[C@@H](C)[C@H](O)[C@@H](O[C@@H]4O[C@@H](C)[C@H](OC(C)=O)[C@@H](O)[C@H]4O)[C@H]3OC(C)=O)[C@H]2O)[C@@H](O)[C@H]1O,8,–,–,–,–,–,–,–,–,–
CCCCCCCCO[C@@H]1O[C@@H](C)[C@H](OC(=O)CCCCC)[C@@H](O[C@@H]2O[C@@H](C)[C@H](OC(C)=O)[C@@H](O[C@@H]3O[C@@H](C)[C@H](OC(C)=O)[C@@H](O[C@@H]4O[C@@H](C)[C@H](O)[C@@H](OC(C)=O)[C@H]4O)[C@H]3O)[C@H]2OC(C)=O)[C@H]1O,> 128,4.40,–,–,–,–,–,–,–,–
CCCCCCCCO[C@@H]1O[C@@H](C)[C@H](OC(=O)CCCCC)[C@@H](O[C@@H]2O[C@@H](C)[C@H](OC(C)=O)[C@@H](O[C@@H]3O[C@@H](C)[C@H](OC(C)=O)[C@@H](O[C@@H]4O[C@@H](C)[C@H](O)[C@@H](O)[C@H]4OC(C)=O)[C@H]3O)[C@H]2OC(C)=O)[C@H]1O,64,3.59,> 32,> 32,> 32,32,> 32,–,–,–
CCCCCCCCO[C@@H]1O[C@@H](C)[C@H](OC(=O)CCCCC)[C@@H](O[C@@H]2O[C@@H](C)[C@H](OC(C)=O)[C@@H](O[C@@H]3O[C@@H](C)[C@H](OC(C)=O)[C@@H](O[C@@H]4O[C@@H](C)[C@H](O)[C@@H](O)[C@H]4O)[C@H]3O)[C@H]2OC(C)=O)[C@H]1O,32,4.74,> 32,> 32,> 32,32,> 32,–,–,–
CCCCCCCCO[C@@H]1O[C@@H](C)[C@H](OC(=O)CCCCC)[C@@H](O[C@@H]2O[C@@H](C)[C@H](OC(C)=O)[C@@H](OC(=O)CCC)[C@H]2OC(C)=O)[C@H]1O,> 128,4.49,–,–,–,–,–,–,–,–
CCCCCCCCO[C@@H]1O[C@@H](C)[C@H](OC(=O)CCCCC)[C@@H](O[C@@H]2O[C@@H](C)[C@H](OC(C)=O)[C@@H](OC(=O)C(C)(C)C)[C@H]2OC(C)=O)[C@H]1O,> 128,3.85,–,–,–,–,–,–,–,–
CCCCCCCCO[C@@H]1O[C@@H](C)[C@H](OC(=O)CCCCC)[C@@H](O[C@@H]2O[C@@H](C)[C@H](OC(C)=O)[C@@H](OC(=O)C(C)C)[C@H]2OC(C)=O)[C@H]1O,> 128,4.33,–,–,–,–,–,–,–,–
CCCCCCCCO[C@@H]1O[C@@H](C)[C@H](OC(=O)CCCCC)[C@@H](O[C@@H]2O[C@@H](C)[C@H](OC(C)=O)[C@@H](OC(=O)CC(C)C)[C@H]2OC(C)=O)[C@H]1O,> 128,4.10,–,–,–,–,–,–,–,–
CCCCCCCCCCCCO[C@@H]1O[C@@H](C)[C@H](O[C@@H]2O[C@@H](C)[C@H](OC(C)=O)[C@@H](O[C@@H]3O[C@@H](C)[C@H](OC(C)=O)[C@@H](O)[C@H]3OC(C)=O)[C@H]2O)[C@@H](O)[C@H]1O,32,–,–,–,–,–,–,–,–,–
CCCCCCCCCCCCO[C@@H]1O[C@@H](C)[C@H](O[C@@H]2O[C@@H](C)[C@H](OC(C)=O)[C@@H](O[C@@H]3O[C@@H](C)[C@H](OC(C)=O)[C@@H](O[C@@H]4O[C@@H](C)[C@H](OC(C)=O)[C@@H](O)[C@H]4O)[C@H]3OC(C)=O)[C@H]2O)[C@@H](O)[C@H]1O,4,–,–,–,–,–,–,–,–,–
CCCCCCCCO[C@@H]1O[C@@H](C)[C@H](OC(=O)CCCCC)[C@@H](O[C@@H]2O[C@@H](C)[C@H](OC(C)=O)[C@@H](O[C@@H]3O[C@@H](C)[C@H](OC(C)=O)[C@@H](O)[C@H]3OC(C)=O)[C@H]2OC(C)=O)[C@H]1O [MEZZETTIASIDE 2],> 128,4.77,–,–,–,–,–,5.00,5.30,5.15
CCCCCCCCO[C@@H]1O[C@@H](C)[C@H](OC(=O)CCCCC)[C@@H](O[C@@H]2O[C@@H](C)[C@H](OC(C)=O)[C@@H](O[C@@H]3O[C@@H](C)[C@H](OC(C)=O)[C@@H](OC(C)=O)[C@H]3O)[C@H]2OC(C)=O)[C@H]1O [MEZZETTIASIDE 3],> 128,5.00,–,–,–,–,–,4.85,5.22,4.77
CCCCCCCCO[C@@H]1O[C@@H](C)[C@H](OC(=O)CCCCC)[C@@H](O[C@@H]2O[C@@H](C)[C@H](OC(C)=O)[C@@H](O[C@@H]3O[C@@H](C)[C@H](OC(C)=O)[C@@H](O)[C@H]3O)[C@H]2OC(C)=O)[C@H]1O [MEZZETTIASIDE 4],8,5.05,> 32,32,> 32,16,16,4.60,5.10,4.72
CCCCCCCCO[C@@H]1O[C@@H](C)[C@H](OC(=O)CCCCC)[C@@H](O[C@@H]2O[C@@H](C)[C@H](OC(C)=O)[C@@H](O[C@@H]3O[C@@H](C)[C@H](O)[C@@H](O)[C@H]3OC(C)=O)[C@H]2OC(C)=O)[C@H]1O [MEZZETTIASIDE 8],16,4.62,> 32,> 32,> 32,> 32,> 32,4.60,5.00,< 4.70
CCCCCCCCO[C@@H]1O[C@@H](C)[C@H](OC(=O)CCCCC)[C@@H](O[C@@H]2O[C@@H](C)[C@H](O)[C@@H](OC(C)=O)[C@H]2OC(C)=O)[C@H]1O [MEZZETTIASIDE 9],16,3.82,> 32,> 32,> 32,32,> 32,5.05,< 4.70,4.72
CCCCCCCCO[C@@H]1O[C@@H](C)[C@H](OC(=O)CCCCC)[C@@H](O[C@@H]2O[C@@H](C)[C@H](OC(C)=O)[C@@H](OC(C)=O)[C@H]2OC(C)=O)[C@H]1O [MEZZETTIASIDE 11],> 128,4.82,–,–,–,–,–,5.05,4.85,4.70
CCCCCCCCO[C@@H]1O[C@@H](C)[C@H](OC(=O)CCCCC)[C@@H](O[C@@H]2O[C@@H](C)[C@H](OC(C)=O)[C@@H](O)[C@H]2OC(C)=O)[C@H]1O [MEZZETTIASIDEIDE 10],> 128,< 3.30,–,–,–,–,–,< 4.70,< 4.70,< 4.70
